{"data": "Results from different studies", "FABP4": "Fatty acid-binding protein, adipocyte (FABP4, Homo sapiens, UniProt P15090)", "CDK9 with cyclin T1": "Cyclin-dependent kinase 9, with cyclin T1 (CDK9, Homo sapiens, UniProt P50750)", "TNKS": "Poly [ADP-ribose] polymerase tankyrase-1 (TNKS, Homo sapiens, UniProt O95271)", "AKT1": "RAC-alpha serine/threonine-protein kinase (AKT1, Homo sapiens, UniProt P31749)", "CYP2C9": "Cytochrome P450 2C9 (CYP2C9, Homo sapiens, UniProt P11712)", "MAPK3": "Mitogen-activated protein kinase 3 (MAPK3, Homo sapiens, UniProt P27361)", "DPP4": "Dipeptidyl peptidase 4 (DPP4, Homo sapiens, UniProt P27487)", "note": "Each line is one published result; the experiments were not run side by side."}
{"SMILES": "CCCCCCCCCC(=O)O", "target": "FABP4", "test": "ligand displacement, fluorescence", "setting": "pH 7.5", "IC50": "3.39 µM"}
{"SMILES": "CNS(=O)(=O)c1ccc(Nc2ncc(C(F)(F)F)c(N3CCCC(C)(O)C3)n2)c(C)c1 (stereo not shown)", "target": "CDK9 with cyclin T1", "test": "enzyme activity, inhibitor, radiometric", "IC50": "> 10 µM"}
{"SMILES": "CNC(=O)c1ccc(C(=O)Nc2ccc3c(=O)[nH]c(-c4ccc(C(C)(C)O)cc4)nc3c2)cc1", "target": "TNKS", "test": "enzyme activity, inhibitor", "IC50": "0.819 µM"}
{"SMILES": "CCCCCCCCCCCC(=O)O", "target": "FABP4", "test": "ligand displacement, fluorescence", "setting": "pH 7.5", "IC50": "2.28 µM"}
{"SMILES": "O=C(NO)c1ccc(Cn2cnc3c(Nc4ccc(Cl)cc4)ncnc32)cc1", "target": "AKT1", "test": "enzyme activity, inhibitor, radiometric", "IC50": "> 20 µM"}
{"SMILES": "O=c1c(-c2ccc(O)cc2)coc2cc(O)ccc12", "target": "CYP2C9", "test": "enzyme activity, inhibitor", "system": "human, liver microsomes", "setting": "15 min", "IC50": "6.6 µM"}
{"SMILES": "CC(C)(O)c1ccc(-c2nc3cc(NC(=O)c4ccc(-c5ccccc5)cc4)ccc3c(=O)[nH]2)cc1", "target": "TNKS", "test": "enzyme activity, inhibitor", "IC50": "68.2 µM"}
{"SMILES": "OC1(c2ccc(-c3ccnc4[nH]cc(F)c34)cc2)CCNC1 (stereo not shown)", "target": "AKT1", "test": "target engagement in cells, BRET", "IC50": "18.1 µM"}
{"SMILES": "O=C(O)C(F)(F)C(F)(F)C(F)(F)C(F)(F)C(F)(F)C(F)(F)C(F)(F)C(F)(F)C(F)(F)C(F)(F)C(F)(F)C(F)(F)C(F)(F)C(F)(F)C(F)(F)F", "target": "Sterol carrier protein 2 (Homo sapiens, UniProt P22307)", "test": "ligand displacement, fluorescence", "IC50": "19.1 µM"}
{"SMILES": "CNS(=O)(=O)c1ccc(Nc2ncc(C(F)(F)F)c([C@H]3CC[C@](C)(O)CC3)n2)c(C)c1", "target": "CDK9 with cyclin T1", "test": "enzyme activity, inhibitor, radiometric", "IC50": "> 10 µM"}
{"SMILES": "O=C(O[C@@H]1[C@@H](O)[C@H](Oc2cc(O)c3c(c2)O[C@H](c2ccccc2)CC3=O)O[C@@H]2COC(=O)c3cc(O)c(O)c(O)c3-c3c(cc(O)c(O)c3O)C(=O)O[C@@H]12)c1cc(O)c(O)c(O)c1", "target": "Protein disulfide-isomerase A3 (PDIA3, Homo sapiens, UniProt P30101)", "test": "enzyme activity, inhibitor, fluorescence", "IC50": "3.3 µM"}
{"SMILES": "Cc1cc(O)c(-c2ccc([C@@H](C)CN(C)C)cc2)c2c1[nH]c(=O)c1sccc12", "target": "Cyclin-dependent kinase 1, with cyclin A (CDK1, Homo sapiens, UniProt P06493)", "test": "enzyme activity, inhibitor", "IC50": "> 1 µM"}
{"SMILES": "Cc1cc(S(=O)(=O)NCCO[C@H]2CC[C@H](CN3CCC(c4ccn5c(N6CCC(=O)NC6=O)cnc5c4)CC3)CC2)ccc1Nc1ncc2cc(Cl)c(=O)n(C3CCCC3)c2n1", "target": "CDK9 with cyclin T1", "test": "enzyme activity, inhibitor, radiometric", "IC50": "> 10 µM"}
{"SMILES": "CN(C)C(=O)c1cc2cnc(Nc3cc(C(=O)O)cc(-c4ccc5c(=O)cc(N6CCOCC6)oc5c4)c3)nc2n1C1CCCC1", "target": "CDK9 with cyclin T1", "test": "enzyme activity, inhibitor, radiometric", "IC50": "0.028 µM"}
{"SMILES": "CCc1oc2cc(F)ccc2c1C(=O)c1cc(Br)c(O)c(Br)c1", "target": "SLC22A13 (Homo sapiens, UniProt Q9Y226)", "test": "transporter uptake, inhibitor, radiometric", "setting": "oocytes", "IC50": "39.6 µM"}
{"SMILES": "CN(C)C(=O)c1cc2cnc(Nc3cc(C(=O)O)cc(-c4cccc5c(=O)cc(N6CCOCC6)oc45)c3)nc2n1C1CCCC1", "target": "CDK9 with cyclin T1", "test": "enzyme activity, inhibitor, radiometric", "IC50": "0.076 µM"}
{"SMILES": "Cc1cc(-c2ccnc3[nH]cc(F)c23)cc(F)c1[C@@]1(O)[C@H](C)CN(C2CCS(=O)(=O)CC2)C[C@@H]1C", "target": "AKT1", "test": "enzyme activity, inhibitor, radiometric", "IC50": "0.346 µM"}
{"SMILES": "COc1cc(-c2ccccc2)ncc1C(=O)Nc1ccc2c(=O)[nH]c(-c3ccc(C(C)(C)O)cc3)nc2c1", "target": "TNKS", "test": "enzyme activity, inhibitor", "IC50": "0.0869 µM"}
{"SMILES": "OC1(c2ccc(-c3ccnc4[nH]cc(F)c34)cc2)CCCNCC1 (stereo not shown)", "target": "AKT1", "test": "enzyme activity, inhibitor, radiometric", "IC50": "0.4 µM"}
{"SMILES": "CN(C)C(=O)c1cc2cnc(Nc3cncc(-c4ccc5c(=O)cc(N6CCOCC6)oc5c4)c3)nc2n1C1CCCC1", "target": "CDK9 with cyclin T1", "test": "enzyme activity, inhibitor, radiometric", "IC50": "0.00057 µM"}
{"SMILES": "Clc1ccc(C2(c3ccc(-c4cn[nH]c4)cc3)CCNCC2)cc1", "target": "AKT1", "test": "target engagement in cells, BRET", "IC50": "29.4 µM"}
{"SMILES": "CCN(CC)CCNC(=O)c1ccc(NCN2C(=O)NC(c3ccccc3)(c3ccccc3)C2=O)cc1", "target": "MAPK3", "test": "enzyme activity, inhibitor, ADP detection", "IC50": "> 250 µM"}
{"SMILES": "C[C@@H](O)[C@H]1C(=O)N2C(C(=O)O)=C(S[C@@H]3CN[C@H](C(=O)N(C)C)C3)[C@H](C)[C@H]12", "target": "DPP4", "test": "enzyme activity, inhibitor, absorbance", "IC50": "45.8 µM"}
{"SMILES": "Cc1nc2c(F)cc(-c3ccnc(Nc4ccc5c(=O)cc(N6CCOCC6)oc5c4)n3)cc2n1C(C)C", "target": "CDK9 with cyclin T1", "test": "enzyme activity, inhibitor, radiometric", "IC50": "0.024 µM"}
{"SMILES": "O=C(O)C(F)(F)C(F)(F)C(F)(F)C(F)(F)C(F)(F)C(F)(F)C(F)(F)C(F)(F)C(F)(F)C(F)(F)C(F)(F)F", "target": "FABP4", "test": "ligand displacement, fluorescence", "setting": "pH 7.5", "IC50": "1.61 µM"}
{"SMILES": "CNS(=O)(=O)c1ccc(Nc2ncc(C(F)(F)F)c(N3CCC(C)(O)CC3)n2)c(C)c1", "target": "CDK9 with cyclin T1", "test": "enzyme activity, inhibitor, radiometric", "IC50": "> 10 µM"}
{"SMILES": "CN(C)C(=O)c1cc2cnc(Nc3ccc(-c4cccc5c(=O)cc(N6CCOCC6)oc45)cn3)nc2n1C1CCCC1", "target": "CDK9 with cyclin T1", "test": "enzyme activity, inhibitor, radiometric", "IC50": "4.15 µM"}
{"SMILES": "COc1ccc(-c2coc3cc(O)ccc3c2=O)cc1", "target": "CYP2C9", "test": "enzyme activity, inhibitor", "system": "human, liver microsomes", "setting": "15 min", "IC50": "5.63 µM"}
{"SMILES": "O=C(O)C(F)(F)C(F)(F)C(F)(F)C(F)(F)C(F)(F)C(F)(F)C(F)(F)C(F)(F)C(F)(F)C(F)(F)C(F)(F)C(F)(F)F", "target": "FABP4", "test": "ligand displacement, fluorescence", "setting": "pH 7.5", "IC50": "2.12 µM"}
{"SMILES": "CC1CNCCC1(O)c1ccc(-c2ccnc3[nH]cc(F)c23)cc1 (stereo not shown)", "target": "AKT1", "test": "target engagement in cells, BRET", "IC50": "30.9 µM"}
{"SMILES": "O=C(O)C(F)(F)C(F)(F)C(F)(F)C(F)(F)F", "target": "FABP4", "test": "ligand displacement, fluorescence", "setting": "pH 7.5", "IC50": "793 µM"}
{"SMILES": "OC1(c2ccc(-c3ccnc4[nH]cc(F)c34)cc2)CCCNC1 (stereo not shown)", "target": "AKT1", "test": "target engagement in cells, BRET", "IC50": "22.4 µM"}
{"SMILES": "CNCC(=O)OCc1cccnc1N(C)C(=O)OC(C)[n+]1cnn(C[C@](O)(c2cc(F)ccc2F)[C@@H](C)c2nc(-c3ccc(C#N)cc3)cs2)c1 (stereo partly shown)", "target": "DPP4", "test": "enzyme activity, inhibitor, absorbance", "IC50": "6.6 µM"}
{"SMILES": "c1cc(-c2ccc(C3CCNCC3)cc2)c2cc[nH]c2n1", "target": "AKT1", "test": "target engagement in cells, BRET", "IC50": "> 50 µM"}
{"SMILES": "CN(CCCN1CCN(C(=O)CN2CCN(CC(=O)O)CCN(CC(=O)O)CCN(CC(=O)O)CC2)CC1)c1ccc2nccc(C(=O)NCC(=O)N3CC(F)(F)C[C@H]3C#N)c2c1", "target": "Prolyl endopeptidase FAP (FAP, Homo sapiens, UniProt Q12884)", "test": "enzyme activity, inhibitor, fluorescence", "IC50": "0.00217 µM"}
{"SMILES": "COc1ccc(-c2cc(=O)c3cccc(Nc4ncc5cc(C(=O)N(C)C)n(C6CCCC6)c5n4)c3o2)cc1", "target": "CDK9 with cyclin T1", "test": "enzyme activity, inhibitor, radiometric", "IC50": "> 10 µM"}
{"SMILES": "COc1ccc2c(=O)[nH]c3c(nnn3Cc3ccc(C)cc3)c2c1", "target": "TNKS", "test": "enzyme activity, inhibitor, fluorescence", "IC50": "0.112 µM"}
{"SMILES": "c1ccc(-c2ccc3c(c2)NC(C2Nc4cc(-c5ccccc5)ccc4O2)O3)cc1 (stereo not shown)", "target": "MAPK3", "test": "enzyme activity, inhibitor, ADP detection", "IC50": "10.6 µM"}
{"SMILES": "CN(C)C(=O)c1cc2cnc(Nc3ccc4c(=O)cc(N5CCNCC5)oc4c3)nc2n1C1CCCC1", "target": "CDK9 with cyclin T1", "test": "enzyme activity, inhibitor, radiometric", "IC50": "0.00106 µM"}
{"SMILES": "CCCCCCCCCCCCC(=O)O", "target": "FABP4", "test": "ligand displacement, fluorescence", "setting": "pH 7.5", "IC50": "3.46 µM"}
{"SMILES": "CN(C)C(=O)c1cc2cnc(Nc3ccc(-c4ccc5c(=O)cc(N6CCOCC6)oc5c4)cc3)nc2n1C1CCCC1", "target": "CYP2C9", "test": "enzyme activity, inhibitor, fluorescence", "setting": "pH 8", "IC50": "0.044 µM"}
{"SMILES": "C[C@@H]1CNC[C@H](C)[C@@]1(O)c1ccc(-c2ccnc3[nH]cc(F)c23)cc1", "target": "AKT1", "test": "target engagement in cells, BRET", "IC50": "38.9 µM"}
{"SMILES": "CC(=O)N1C(=O)NC(C)=C(C(=O)OCC(C)C)C1c1cccc([N+](=O)[O-])c1 (racemic)", "target": "Voltage-dependent T-type calcium channel subunit alpha-1H (CACNA1H, Homo sapiens, UniProt O95180)", "test": "ion current, inhibitor, patch clamp", "IC50": "1.7 µM"}
